Data on 4 molecules can be found in paper PMC3140432 (Biochimica et biophysica acta, 2011).

The target of assay [1] is T1, Gβ1γ2 (Homo sapiens, UniProt P62873). Description: Surface plasmon resonance direct binding to immobilized biotinylated Gβ1γ2. In general terms: In SPR one partner is held on a chip, and binding of the other changes the refractive index at the surface.
For assay [2], the target named is Gβγ (Homo sapiens, UniProt P62873). The experiment in a line: SPR direct binding to Gβγ with surface regeneration protocol. The settings on record: for Kd: Kd (μM), surface regeneration protocol, average of N experiments; for koff: read-out: koff (×10^−4s^−1). In short, it runs like this:
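Gβ1γ2, biotinylated at the Gβ N-terminus, was captured on neutravidin amine-coupled to the sensor (2000–10000 µRIU), then blocked with 1 mM biotin. The run used 50 mM HEPES pH 7.6, 1 mM EDTA, 100 mM NaCl, 0.1% C12E10, 1 mM DTT and 1.2% DMSO at 25°C. Dilutions were injected 7 min at 50 µL/min with 10 min dissociation. Regeneration was 3×30 s MgCl2/urea/guanidine-HCl. Data were reference/blank/DMSO-corrected, fitted by a regeneration kinetic model and averaged.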

Assay [3] addresses Gβ1His6γ2C68S (Homo sapiens, UniProt P62873). The experiment in a line: Non-covalent nano ESI QToF mass spectrometry of Gβγ-gallein complexes. It is filed as binding. As to conditions: collision energies that maintain some non-covalent Gβ-Gγ interactions. In short, it runs like this: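 Test compound (100 µM) mixed with 5 µM Gβ1His6γ2C68S in 20 mM ammonium acetate, pH 7.0, for 30 min at room temperature. Intact non-covalent complexes were analysed by nano-ESI QToF MS under mild ionisation at low and high collision cell voltage. The C68S mutation blocks Gγ2 lipidation, so no detergent was used.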

The target of assay [4] is T1, Gβ1γ2. The experiment in a line: [3H]-gallein binding to Gβγ, spin desalting column separation. The settings on record: 100 μM gallein or greater; 1 μM Gβγ.
Where [5] appears, read: Kd (μM), kinetic titration, average of N experiments.

Read-outs that look alike come from different tables or passages of the source. Where only a bound is given, the exact number is not on record here.

For the molecule `O=C1OC2(c3ccccc31)c1ccc(O)c(O)c1Oc1c2ccc(O)c1O` [Gallein, 3′, 4′, 5′, 6′-tetrahydroxyspiro[2-benzofuran-3, 9′-xanthene]-1-one], the equilibrium dissociation constant (Kd) (in general, the free concentration of one partner at which half of the binding sites on the other are occupied at equilibrium, for simple one-to-one binding) in assay [1] (setting [5]) turned out to be 0.407 ± 0.24 µM; in assay [2], 0.35 ± 0.03 µM. Besides, the “concentration above which non-specific/multiple binding sites were observed” value in assay [1] (kinetic titration) is “above 30 μM”. Further, in assay [1] (kinetic titration), the “koff slower than that of M201” value was 10 fold. The koff in assay [1] (read-out: koff (×10^−4s^−1)) turned out to be 0.00035 ± 4.5e-05 s⁻¹; in assay [2], 0.00032 ± 2.7e-05 s⁻¹. Also, the kon in assay [1] (read-out: kon (M^−1s^−1)) came out at 870 ± 112 M⁻¹ s⁻¹; in assay [2], 981 M⁻¹ s⁻¹; in assay [2] (read-out: kon (M^−1s^−1)), 926 ± 55 M⁻¹ s⁻¹. The “reversal of binding at higher collision energy” value in assay [3] is recorded as “fully reversed”. The maximum binding stoichiometry in assay [4] is 1.6 moles of gallein to 1 mole of Gβγ.

With `O=C(O)C1CCCCC1c1c2ccc(=O)c(O)c-2oc2c(O)c(O)ccc12` (stereo not shown) [M119, 2-(3,4,5-trihydroxy-6-oxoxanthen-9-yl)cyclohexane-1-carboxylic acid], the Kd in assay [1] (Kd (M), Equilibrium titration) stood at 0.46 µM; in assay [1] (Kd (M), Kinetic titration), 0.12 µM; in assay [1] (average Kd), 0.276 ± 0.07 µM. Moreover, in assay [1] (equilibrium analysis, Rmax(obs) fit to 1:1 Langmuir isotherm, single data set), the “Ka (association constant)” value is 2.16e+06 M⁻¹. Moreover, the koff is 0.00012 s⁻¹ in assay [1] (read-out: koff (s^−1), Kinetic titration) and 0.0002 ± 8e-05 s⁻¹ in assay [1] (read-out: koff (×10^−4s^−1)). Moreover, the kon is 830 ± 200 M⁻¹ s⁻¹ in assay [1] (read-out: kon (M^−1s^−1)) and 1027 ± 8 M⁻¹ s⁻¹ in assay [1] (read-out: kon (M^−1s^−1), Kinetic titration).

With `Nc1cccc(Nc2cc(S(=O)(=O)O)c(N)c3c2C(=O)c2ccccc2C3=O)c1` [compound 372, 1-amino-4-(3-aminoanilino)-9,10-dioxoanthracene-2-sulfonic acid], the Kd in assay [1] (setting [5]) amounted to 2 ± 0.3 µM; in assay [2], 2.7 ± 0.45 µM. In addition, the “concentration above which non-specific/multiple binding sites were observed” value in assay [1] (kinetic titration) was greater than 20 µM. Further, the “koff slower than that of M201” value in assay [1] (kinetic titration) came to 10 fold. Further, the koff came out at 0.00086 ± 0.00024 s⁻¹ in assay [1] (read-out: koff (×10^−4s^−1)) and 0.00082 ± 0.00051 s⁻¹ in assay [2]. The kon in assay [1] (read-out: kon (M^−1s^−1)) was 390 ± 93 M⁻¹ s⁻¹; in assay [2] (read-out: kon (M^−1s^−1)), 267 ± 137 M⁻¹ s⁻¹.

As for “SIGK(L9A): Control peptide, non-binding in the ELISA experiments (SIGKAFKIAGYPDYD) [reference compound]”, the “SPR response associated with binding to Gβγ” value in assay [1] (control peptide, data not shown) is given as “did not elicit a response”.
